Source: PubChem BioAssay (SRMLSC)
HCT116 PTEN-null – suppresses growth of cells with PTEN deletion; AID 827; HCT116 PTEN-null viability, CellTiter-Glo, 60 h; stronger effect = lower value; hit rate 1.2% among 140,000; viability, % at 10 µM;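 active = viability at or below a set limit, 4 SD under the median of all tested compounds, cut at about 3.7% in these data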;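 note: PTEN knockout HCT116 line with beta catenin targeted HCT116 as companion control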
bCat KO growth – beta-catenin-lacking colon tumor cell growth suppression. HCT116 beta-catenin knockout viability, CellTiter-Glo, 60 h; stronger effect = lower value. viability, % at 10 µM. hit rate 1.5% among 140,000. AID 818;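 active = viability at or under a set limit, the compound median less 4 SD, cut at about 6% in these data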;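 note: 0% = Hyamine 1622 control at 20 µM and 100% = untreated cell control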
HUVEC inhibit – human endothelial cell proliferation inhibition; HUVEC proliferation, CellTiter-Glo luminescence, 72 h; stronger effect = lower value; viability, % at 10 µM (by protocol); hit rate 1.1% among 86,000;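 active = viability at or below 30%; inactive = viability above 30%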;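 note: 100% = median luminescence of DMSO-only cell control wells on each plate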
H69AR inhibit – growth inhibitors of human H69AR lung tumor cells; viability, % at 10 µM; hit rate 6% among 85,000; H69AR lung tumor viability, ATP luminescence, 72 h; stronger effect = lower value;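 active = viability at or below 40%; inactive = viability above 40%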;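 note: multidrug resistant small cell line overexpressing MRP-1 efflux transporter; 100% = mean luminescence of untreated control wells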
Fibroblast inh – blocks proliferation of human lung fibroblasts. LL 47 human lung fibroblast viability, ATP luminescence; stronger effect = lower value. viability, % at 10 µM. hit rate 1.1% among 85,000. AID 719;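 active = viability at or below 50% in the single dose screen; inactive = viability above 50%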;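 note: compound exposure lasted 72 h before the ATP readout; 100% = median luminescence of untreated cell-only wells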
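Material: Human LL 47 lung fibroblast cells | Input: 1,150 cells/well | Buffer or medium: IMEM plus 15% FBS | Compound dosing: 0.1% DMSO in all compound wells | Times: Overnight cell rest, 72 h compound treatment at 37 °C | Signal: CellTiter-Glo luminescence measuring cellular ATP | Measure: % viability versus median cells-only luminescence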
Starred values were filed as active, the others as inactive; · = not tested or not shown. Shown is part of a subset that was picked to be rich in hits.

SMILES | HCT116 PTEN-null | bCat KO growth | HUVEC inhibit | H69AR inhibit | Fibroblast inh
CCC(C)n1c(SCC(=O)Nc2cc(C)on2)nc2ccccc2c1=O (centres undefined) | 61 | 60 | 80 | 26* | 97
CCOC(=O)c1c(C)oc2c1c(C(c1cccnc1)N1CCOCC1)c(O)c1ccccc12 (centres undefined) | 20 | 24 | · | · | ·
COC(=O)NNC(=O)Cc1cccc2ccccc12 | 93 | 90 | · | · | ·
C=CCNC(=O)C1CC(=O)N(c2ccc(OCC(=O)Nc3ccc(Cl)c(C(F)(F)F)c3)cc2)C1 (centres undefined) | 1.9* | 1.9* | 80 | 14* | 98
CCCCNS(=O)(=O)c1ccc2nc(-c3cccs3)cc(C(=O)NCC(OC)OC)c2c1 | 84 | 83 | · | · | ·
CCN(CC)c1ccc(/C=N/NC(=O)Nc2nonc2N)cc1 | 73 | 90 | · | · | ·
C=CCn1cccc(/C=C/C(=O)c2ccc(C(C)(C)C)cc2)c1=S | 1.8* | 1.4* | · | · | ·
Oc1ccccc1CNc1nc2ccccc2n1CCN1CCCCC1 | 62 | 57 | 91 | 66 | 94
COc1ccc(Nc2nnc(SCc3cc([N+](=O)[O-])cc4c3OCOC4)s2)cc1 | 89 | 85 | · | · | ·
COC(=O)c1cc(-c2ccc(Br)cc2)on1 | 101 | 105 | 93 | 105 | 100
CCOc1cc(/C=N/O)ccc1OCc1ccc(F)cc1 | 93 | 96 | · | · | ·
COCCCNC(=O)c1ccc(Cn2c(=O)c3ccccc3n(Cc3cc(C)ccc3C)c2=O)cc1 | 80 | 84 | 58 | 39* | 89
O=S(=O)(NCc1ccccc1)c1cccs1 | 93 | 109 | 97 | 98 | 93
CCOC(=O)N1CCN(C(=O)c2ccc3c(=O)n(CCC4=CCCCC4)c(=O)[nH]c3c2)CC1 | 87 | 82 | 85 | 39* | 89
Cc1cccc(-n2nnnc2SCC(=O)c2cc(C)n(Cc3ccco3)c2C)c1 | 99 | 96 | 49 | 7.3* | ·
Cc1ccc(S(=O)(=O)c2c(N)n(-c3ccccc3)c3nc4ccccc4nc23)cc1 | 72 | 79 | · | · | ·
CCOc1cc(/C=C2/C(=O)ON=C2C)ccc1OCc1ccc(F)cc1 | 71 | 89 | · | · | ·
CCOc1ccc2nc(NC3=NC(c4ccc(OC)cc4)CC(=O)N3)nc(C)c2c1 (centres undefined) | 1.8* | 1.4* | · | · | ·
CCOc1cc(N2CCOCC2)c(OCC)cc1NC(C)C(=O)N1CCC(C)CC1 (centres undefined) | 85 | 90 | · | · | ·
CCOC(=O)c1ccc(N=c2sc(C(=O)OC)cc(=O)n2CCCN2CCOCC2)cc1 | 8 | 6.0* | 58 | 21* | 67
O=C(CSc1ncn[nH]1)Nc1ccccc1Sc1ccc(Cl)cc1 | 64 | 73 | 95 | 109 | 86
Cc1cc(C)n(-c2nc(NCCC(C)C)c3c4c(sc3n2)COC(C)(C)C4)n1 | 4 | 3.6* | 13* | 1.6* | 86
CCOC(=O)c1[nH]c2ccc(F)cc2c1NC(=O)C(C)N1CCc2cc(OC)c(OC)cc2C1 (centres undefined) | 29 | 29 | 60 | 2.4* | 74
CS(=O)(=O)N1CCN(c2ccc([N+](=O)[O-])c(NCc3ccccc3)c2)CC1 | 79 | 85 | · | · | ·
N#C/C(=C/c1ccc(N2CCOCC2)o1)c1nc2ccccc2[nH]1 | 81 | 84 | 51 | 23* | 76
SMILES | HCT116 PTEN-null | bCat KO growth | HUVEC inhibit | H69AR inhibit | Fibroblast inh
CCn1c(SCC(=O)N2CCOCC2)nc2sc3c(c2c1=O)CCCC3 | 103 | 99 | 98 | 39* | 88
CC(C)c1ccc(NC(=O)c2snc3ccc(Cl)cc23)cc1 | 33 | 39 | · | · | ·
CCc1nnc(NC(=O)CSc2nccn2-c2cc(C)cc(C)c2)s1 | 81 | 74 | 78 | 22* | 99
Cc1cc(C)nc(NS(=O)(=O)c2ccc(NC(=O)c3cccs3)cc2)n1 | 93 | 81 | 97 | 103 | 93
COc1cccc(C(=O)Nc2ccc(NC(=O)C(C)(C)C)cn2)c1 | 98 | 93 | 100 | 37* | ·
CC(C)(C)C1CCc2c(sc(NC(=O)c3cccs3)c2C(N)=O)C1 (centres undefined) | 62 | 68 | 88 | 34* | 23*
COc1cc(OC)cc(C(=O)NC2CCN(CC(=O)Nc3cccc4ccccc34)CC2)c1 | 88 | 98 | 81 | 39* | 106
Cc1ccc(C(=O)CC2(O)C(=O)N(C)c3ccc(Br)cc32)c(C)c1 (centres undefined) | 80 | 71 | 83 | 36* | 86
CCc1ccc(/C=C/C(=O)c2cc(Br)ccc(=O)c2O)cc1 | 7 | 5.1* | · | · | ·
Cc1onc(-c2c(F)cccc2Cl)c1C(=O)N1CCCc2ccccc21 | 37 | 53 | 63 | 19* | 85
Cc1ccc(-c2cc(C(=O)NCc3ccccn3)c3ccccc3n2)cc1C | 1.9* | 3.4* | · | · | ·
Cn1c(NC(=O)c2cccc(Cn3cc(Cl)cn3)c2)nc2ccccc21 | 85 | 92 | 72 | 37* | 50*
COc1ccccc1-n1c(N)c(C(=O)NCC2CCCO2)c2nc3ccccc3nc21 (centres undefined) | 68 | 71 | 65 | 53 | 80
Cn1c(C(C#N)C(=O)c2sc3ccccc3c2Cl)nc2ccccc21 (centres undefined) | 84 | 90 | 78 | 17* | 90
O=c1[nH][nH]c(-c2ccccc2O)c1C(C[N+](=O)[O-])c1ccccc1 (centres undefined) | 4 | 5.7* | · | · | ·
N#CC1=C(N)Oc2cc(O)ccc2C1c1cccs1 (centres undefined) | 85 | 84 | 96 | 67 | 100
COc1ccccc1NC(=S)NC1CCC(CC2CCC(NC(=S)Nc3ccccc3OC)CC2)CC1 (centres undefined) | 80 | 65 | · | · | ·
O=C1C(Cl)=C(N2CCN(Cc3ccccc3)CC2)C(=O)N1c1ccccc1 | 99 | 106 | 93 | 39* | 98
CC1(C)CC(NC(=O)C(Cl)(Cl)Cl)CC(C)(C)N1 | 97 | 91 | · | · | ·
CCC1(C)Cc2c(sc3c2c(=O)n(C)c2nnc(SCC(=O)c4ccccc4)n32)CO1 (centres undefined) | · | · | 83 | 4.2* | 35*
Oc1c(C(Nc2nc3ccccc3s2)c2ccco2)ccc2cccnc12 (centres undefined) | 15 | 13 | 4.5* | 44 | 17*
COc1ccc([N+](=O)[O-])cc1NC(=O)C(C)Sc1nc(-c2ccccc2)cs1 (centres undefined) | 79 | 82 | · | · | ·
CN1CCN(CCOC2Cc3ccccc3Sc3ccc(Cl)cc32)CC1 (centres undefined) | 33 | 29 | · | · | ·
Cc1ccc(C(=O)c2no[n+]([O-])c2C(=O)c2ccc(C)cc2)cc1 | 89 | 87 | · | · | ·
CC(=O)c1ccccc1C(=O)NCc1cccnc1 | 104 | 99 | · | · | ·
SMILES | HCT116 PTEN-null | bCat KO growth | HUVEC inhibit | H69AR inhibit | Fibroblast inh
O=c1c(Cl)c(Cl)cnn1Cc1ccccc1Cl | 1.9* | 1.7* | · | · | ·
CCOc1ccccc1NC(=O)c1cc(C(=O)c2cc(OC)ccc2O)coc1=N | 84 | 72 | · | · | ·
COc1ccc(C(C)(C)C)cc1NC(=S)NCCN1CCOCC1 | 90 | 93 | · | · | ·
O=C(CSc1nc(-c2ccccc2)c(-c2ccccc2)[nH]1)NCc1ccco1 | 35 | 42 | 46 | 92 | 83
COc1ccc(Cn2c(C)c(C)c(C#N)c2NC(=O)Nc2cccc(Cl)c2)cc1 | 79 | 79 | 61 | 36* | 93
Cc1ccccc1-c1cc(C(=O)Nc2sc(C)c(C)c2C(N)=O)c2ccccc2n1 | 53 | 65 | · | · | ·
OC(CNCCC1C=Nc2ccccc21)Cn1c2ccc(Cl)cc2c2cc(Cl)ccc21 (centres undefined) | 1.5* | 1.2* | · | · | ·
Cc1ccc2nc(/C(C#N)=C\c3ccc([N+](=O)[O-])o3)[nH]c2c1 | 1.5* | 1.9* | · | · | ·
